Data as given in ChEMBL document CHEMBL3808334, “Synthesis and in vitro evaluation of novel triazine analogues as anticancer agents and their interaction studies with bovine serum albumin” (Eur J Med Chem, 2016).

How the values were obtained:
[1] = Growth inhibition of human HCT116 cells assessed as cell growth at 10 uM incubated for 48 hrs by sulforhodamine B assay; type: functional; settings: HCT-116, 48 h, read-out: Activity
Method in brief: (§1)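 Primary screen at one dose (10 µM) across 60 human cancer cell lines. Readout was growth percent relative to untreated control and time-zero.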

[2] = Growth inhibition of human LOXIMVI cells incubated for 48 hrs by sulforhodamine B assay; type: functional; settings: LOX IMVI
Method in brief: (§2)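 Cells were plated at 5,000–40,000 per well according to doubling time and preincubated 24 h at 37 °C in 5% CO2; time-zero plates were then TCA-fixed. Five concentrations (10-fold or ½-log dilutions, DMSO stock) were incubated 48 h. Cells were TCA-fixed, stained with 0.4% SRB and read at 515 nm. GI50 was taken where [(Ti−Tz)/(C−Tz)]×100 = 50.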

KM12 = experiment: Growth inhibition of human KM12 cells assessed as cell growth at 10^-5 M incubated for 48 hrs by sulforhodamine B assay; type: functional; settings: KM12, 48 h, read-out: Activity
[3] = Growth inhibition of human MOLT4 cells assessed as cell growth at 10^-7 M incubated for 48 hrs by sulforhodamine B assay; type: functional; settings: MOLT-4, 48 h, read-out: Activity
Method in brief: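 Cells plated at 5,000–40,000/well according to doubling time and preincubated 24 h at 37 °C, 5% CO₂, with time-zero plates TCA-fixed. Drugs were kept as DMSO concentrates at 400× the top concentration and diluted in medium with 50 µg/ml gentamicin. Five 10-fold or ½-log dilutions were run for 48 h, followed by SRB staining and A515. Percent growth = (Ti−Tz)/(C−Tz)×100, or (Ti−Tz)/Tz×100 when Ti<Tz.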

SK-MEL-2 = experiment: Growth inhibition of human SK-MEL-2 cells assessed as cell growth at 10^-8 M incubated for 48 hrs by sulforhodamine B assay; type: functional; settings: SK-MEL-2, 48 h, read-out: Activity
[4] = Growth inhibition of human HCT116 cells assessed as cell growth at 10^-6 M incubated for 48 hrs by sulforhodamine B assay; type: functional; settings: HCT-116, 48 h, read-out: Activity
Method in brief: (§3)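 Cells seeded at 5,000–40,000/well according to doubling time and preincubated 24 h at 37 °C, 5% CO2. Time-zero plates were TCA-fixed. DMSO concentrate was diluted in medium with 50 µg/ml gentamicin to give five concentrations (10-fold or ½ log steps), then exposed 48 h. Cells were TCA-fixed, stained with 0.4% SRB and read at 515 nm. Percent growth was taken against time-zero and control; GI50, TGI and LC50 derived.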

[5] = Growth inhibition of human OVCAR8 cells assessed as cell growth at 10^-6 M incubated for 48 hrs by sulforhodamine B assay; type: functional; settings: OVCAR-8, 48 h, read-out: Activity
786-0 = experiment: Growth inhibition of human 786-0 cells assessed as cell growth at 10 uM incubated for 48 hrs by sulforhodamine B assay; type: functional; settings: 786-0, 48 h, read-out: Activity
Method in brief: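 One-dose screen at 10 µM final. Cells are plated at 5,000–40,000 per well according to doubling time and preincubated 24 h at 37 °C, 5% CO₂. Compound (DMSO stock diluted in medium with 50 µg/ml gentamicin) is then added for 48 h. Growth percent is read by sulforhodamine B staining, absorbance at 515 nm.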

SN12C = experiment: Growth inhibition of human SN12C cells assessed as cell growth at 10^-6 M incubated for 48 hrs by sulforhodamine B assay; type: functional; settings: read-out: Activity
[6] = Growth inhibition of human BT549 cells assessed as cell growth at 10^-5 M incubated for 48 hrs by sulforhodamine B assay; type: functional; settings: BT-549, 48 h, read-out: Activity
Method in brief: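 Five-dose assay: five concentrations from 10-fold or ½-log serial dilutions. Cells are plated at 5,000–40,000 per well according to doubling time, grown 24 h, then exposed 48 h at 37 °C, 5% CO₂. Fixed with cold 50% TCA (final addition) for 60 min at 4 °C and stained with 0.4% SRB in 1% acetic acid. Bound dye is solubilized in 10 mM Tris base and read at 515 nm. GI₅₀ is where [(Ti−Tz)/(C−Tz)]×100 = 50, with a time-zero plate as Tz.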

[7] = Growth inhibition of human HCT15 cells assessed as cell growth at 10^-4 M incubated for 48 hrs by sulforhodamine B assay; type: functional; settings: HCT-15, 48 h, read-out: Activity; method in brief: as §3
[8] = Growth inhibition of human Caki1 cells assessed as cell growth at 10 uM incubated for 48 hrs by sulforhodamine B assay; type: functional; settings: CAKI-1, 48 h, read-out: Activity; method in brief: as §1
NCI-H226 [9] = experiment: Growth inhibition of human NCI-H226 cells assessed as cell growth at 10^-8 M incubated for 48 hrs by sulforhodamine B assay; type: functional; settings: NCI-H226, 48 h, read-out: Activity
[10] = Growth inhibition of human OVCAR4 cells assessed as cell growth at 10^-6 M incubated for 48 hrs by sulforhodamine B assay; type: functional; settings: OVCAR-4, 48 h, read-out: Activity
[11] = Growth inhibition of human HOP92 cells assessed as cell growth at 10^-7 M incubated for 48 hrs by sulforhodamine B assay; type: functional; settings: HOP-92, 48 h, read-out: Activity
Albumin = Albumin (Bos taurus, UniProt P02769); experiment: Binding affinity to bovine serum albumin assessed as enhancement in emission spectra up to 20 uM by fluorescence spectroscopic analysis relative to control; type: ADME; settings: cattle, isolated protein
Method in brief: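 Fluorescence titration of 10 µM BSA in 0.1 M phosphate buffer pH 7.4 with compound at 0–20 µM, diluted from DMSO stocks. Excitation 280 nm, slit 10 nm, 1 cm quartz cell, 300 K. Changes in the 350 nm Trp emission, new bands near 370–373 nm and isoemissive points are read against BSA alone.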

[12] = Growth inhibition of human UACC62 cells assessed as cell growth at 10^-5 M incubated for 48 hrs by sulforhodamine B assay; type: functional; settings: UACC-62, 48 h, read-out: Activity
[13] = Growth inhibition of human HCC2998 cells assessed as cell growth at 10 uM incubated for 48 hrs by sulforhodamine B assay; type: functional; settings: HCC 2998, 48 h, read-out: Activity; method in brief: as §1
[14] = Growth inhibition of human renal cancer cells incubated for 48 hrs by sulforhodamine B assay; type: functional; settings: Cancer cell lines; for CC50: read-out: LC50 (the source's name)
[15] = Growth inhibition of human HOP92 cells assessed as cell growth at 10 uM incubated for 48 hrs by sulforhodamine B assay; type: functional; settings: HOP-92, 48 h, read-out: Activity
NCI-H226 [16] = experiment: Growth inhibition of human NCI-H226 cells incubated for 48 hrs by sulforhodamine B assay; type: functional; settings: NCI-H226, 48 h; method in brief: as §2
[17] = Growth inhibition of human COLO205 cells assessed as cell growth at 10^-4 M incubated for 48 hrs by sulforhodamine B assay; type: functional; settings: COLO 205, 48 h, read-out: Activity; method in brief: as §3
[18] = read-out: LC50 (the source's name)
[19] = read-out: pLC50 (the source's name) (converted)

Albumin, sequence (P02769 whole entry): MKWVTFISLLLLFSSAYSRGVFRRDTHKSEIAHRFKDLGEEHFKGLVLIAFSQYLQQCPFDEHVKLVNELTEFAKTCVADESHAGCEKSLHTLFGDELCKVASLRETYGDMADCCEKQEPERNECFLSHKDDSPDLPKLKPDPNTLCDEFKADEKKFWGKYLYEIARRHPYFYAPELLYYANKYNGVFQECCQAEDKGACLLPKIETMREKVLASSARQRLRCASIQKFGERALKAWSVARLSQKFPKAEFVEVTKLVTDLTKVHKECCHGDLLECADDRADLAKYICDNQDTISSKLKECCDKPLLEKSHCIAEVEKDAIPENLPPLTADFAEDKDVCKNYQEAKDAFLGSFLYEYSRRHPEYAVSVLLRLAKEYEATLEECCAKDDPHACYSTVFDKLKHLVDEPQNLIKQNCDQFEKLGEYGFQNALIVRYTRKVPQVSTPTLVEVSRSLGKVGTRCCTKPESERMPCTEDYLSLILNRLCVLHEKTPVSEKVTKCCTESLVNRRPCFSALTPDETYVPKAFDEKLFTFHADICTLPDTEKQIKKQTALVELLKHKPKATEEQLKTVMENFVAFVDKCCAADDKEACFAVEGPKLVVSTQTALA

Row | Structure (SMILES) | growth at 10 µM [1] [%] | GI50 ([2]; read-out: GI50) [µM] | GI50 ([2]; read-out: pGI50 (converted)) [µM] | growth at 10 µM (KM12) [%] | growth at 0.1 µM [3] [%] | growth at 0.01 µM (SK-MEL-2) [%] | growth at 1 µM [4] [%] | growth at 1 µM [5] [%] | growth at 10 µM (786-0) [%] | growth at 1 µM (SN12C) [%] | growth at 10 µM [6] [%] | growth at 100 µM [7] [%] | growth at 10 µM [8] [%] | growth at 0.01 µM (NCI-H226 [9]) [%] | growth at 1 µM [10] [%] | growth at 0.1 µM [11] [%] | Activity (Albumin) [%] | growth at 10 µM [12] [%] | growth at 10 µM [13] [%] | GI50 [14] [µM] | further results
1 | c1ccc(-c2nc(Nc3ccc(-c4nc5ccccc5[nH]4)cc3)nc(N3CCOCC3)n2)cc1 | -81.5 | 0.489 | 0.49 | -84 | 79 | 105 | 16 | 89 | -88.9 | 85 | -69 | -49 | -89.4 | 107 | 93 | 107 | 22.78 | -71 | -80.7 | 1.2 | TGI ([2]; read-out: TGI): 2.12 µM; TGI ([2]; read-out: pTGI (converted)): 2.14 µM; TGI [14]: 2.72 µM; CC50 [14]: 6.27 µM; growth at 10 µM [15]: -66.2%; GI50 (NCI-H226 [16]; read-out: GI50): 2.4 µM; CC50 (NCI-H226 [16]; [18]): 8.75 µM; TGI (NCI-H226 [16]; read-out: TGI): 4.58 µM; GI50 (NCI-H226 [16]; read-out: pGI50 (converted)): 2.4 µM; CC50 (NCI-H226 [16]; [19]): 8.71 µM; TGI (NCI-H226 [16]; read-out: pTGI (converted)): 4.57 µM; growth at 100 µM [17]: -74%
2 | Clc1ccc(-c2nc(Nc3ccc(-c4nc5ccccc5[nH]4)cc3)nc(N3CCOCC3)n2)cc1 | -85.5 | 0.189 | 0.191 | -81 | 90 | 99 | -80 | 57 | -94.5 | 47 | -66 | -10 | -93.6 | 101 | 52 | 89 | 49.1 | -77 | -89.9 | 1.11 | TGI [14]: 2.25 µM; CC50 [14]: 5.6 µM; growth at 10 µM [15]: -72.1%; GI50 (NCI-H226 [16]; read-out: GI50): 2.11 µM; TGI (NCI-H226 [16]; read-out: TGI): 4.44 µM; GI50 (NCI-H226 [16]; read-out: pGI50 (converted)): 2.09 µM; TGI (NCI-H226 [16]; read-out: pTGI (converted)): 4.47 µM; growth at 100 µM [17]: -44%
3 | Fc1ccc(-c2nc(Nc3ccc(-c4nc5ccccc5[nH]4)cc3)nc(N3CCOCC3)n2)cc1 | 4.8 | 1.78 | 1.78 | -28 | 96 | 103 | 102 | 101 | -60 | 89 | -53 | -13 | -56.6 | 100 | 96 | 104 | 71.83 | -70 | -19.9 | 2.03 | TGI ([2]; read-out: TGI): 3.59 µM; TGI ([2]; read-out: pTGI (converted)): 3.63 µM; TGI [14]: 7.36 µM; CC50 [14]: 7.83 µM; growth at 10 µM [15]: -6.57%; GI50 (NCI-H226 [16]; read-out: GI50): 3.32 µM; CC50 (NCI-H226 [16]; [18]): > 100 µM; TGI (NCI-H226 [16]; read-out: TGI): 8.6 µM; GI50 (NCI-H226 [16]; read-out: pGI50 (converted)): 3.31 µM; CC50 (NCI-H226 [16]; [19]): > 100 µM; TGI (NCI-H226 [16]; read-out: pTGI (converted)): 8.51 µM; growth at 100 µM [17]: -57%
4 | c1ccc2[nH]c(-c3ccc(Nc4nc(N5CCCCC5)nc(N5CCOCC5)n4)cc3)nc2c1 | 9.65 | 1.75 | 1.74 | -2 | 100 | 97 | 95 | 93 | -57.3 | 100 | -35 | -22 | -46.9 | 84 | 93 | 93 | 49.74 | -53 | -1.07 | 2.46 | CC50 [2, 18]: 7.31 µM; TGI ([2]; read-out: TGI): 3.58 µM; CC50 [2, 19]: 7.24 µM; TGI ([2]; read-out: pTGI (converted)): 3.55 µM; TGI [14]: 11.8 µM; CC50 [14]: 8.29 µM; growth at 10 µM [15]: 43.4%; GI50 (NCI-H226 [16]; read-out: GI50): 3.2 µM; CC50 (NCI-H226 [16]; [18]): > 100 µM; TGI (NCI-H226 [16]; read-out: TGI): 17.7 µM; GI50 (NCI-H226 [16]; read-out: pGI50 (converted)): 3.16 µM; CC50 (NCI-H226 [16]; [19]): > 100 µM; TGI (NCI-H226 [16]; read-out: pTGI (converted)): 17.8 µM; growth at 100 µM [17]: -69%
